Active and inactive are the calls of the source. No cut-off for these calls is given here.
Columns and labels:
Mus musculus [1] = assay: Anticonvulsant activity in CF1 albino mouse assessed as inhibition of subcutaneous pentylenetetrazole-induced seizures at 30 mg/kg, ip after 0.5 hrs; assay type: functional, organism-based; design: dose 30 mg/kg
How it was run: (§1)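 Adult male CF no. 1 albino mice (18-25 g) dosed ip with compound suspended in 0.5% methylcellulose (0.01 mL/g). Convulsant: pentylenetetrazol dissolved in 0.9% saline as a 0.85% solution for mice, given subcutaneously.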

Mus musculus [2] = assay: Anticonvulsant activity in CF1 albino mouse assessed as inhibition of subcutaneous pentylenetetrazole-induced seizures at 100 mg/kg, ip after 0.5 hrs; assay type: functional, organism-based; design: dose 100 mg/kg; how it was run: as §1
Mus musculus [3] = assay: Anticonvulsant activity in CF1 albino mouse assessed as inhibition of subcutaneous pentylenetetrazole-induced seizures at 300 mg/kg, ip after 0.5 hrs; assay type: functional, organism-based; design: dose 300 mg/kg; how it was run: as §1
Mus musculus [4] = assay: Anticonvulsant activity in CF1 albino mouse assessed as inhibition of subcutaneous pentylenetetrazole-induced seizures at 30 mg/kg, ip after 4 hrs; assay type: functional, organism-based; design: dose 30 mg/kg; how it was run: as §1
Mus musculus [5] = assay: Anticonvulsant activity in CF1 albino mouse assessed as inhibition of subcutaneous pentylenetetrazole-induced seizures at 100 mg/kg, ip after 4 hrs; assay type: functional, organism-based; design: dose 100 mg/kg; how it was run: as §1
Mus musculus [6] = assay: Teratogenic effect in SWV mouse assessed as dead fetuses at 522 mg/kg, ip administered on morning of day 8 of gestation; assay type: toxicity, organism-based; design: dose 522 mg/kg, route intraperitoneal; details: in vivo
How it was run: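 Inbred SWV mice, which are susceptible to VPA-induced neural tube defects. Two-month-old nulligravid females were mated overnight and checked for vaginal plugs next morning; gestation onset was taken as 10 p.m. the prior night. On gestation day 8.5, each dam received a single ip dose (range 0.55-2.7 mmol/kg) in 25% aqueous Cremophor EL at 10 μL/g. Dead fetuses were counted per implants.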

Mus musculus [7] = assay: Teratogenic effect in SWV mouse assessed as resorptions at 783 mg/kg, ip administered on morning of day 8 of gestation; assay type: toxicity, organism-based; design: dose 783 mg/kg, route intraperitoneal; details: in vivo
How it was run: (§2)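 SWV inbred mice: two-month-old nulligravid females mated overnight with males and checked for vaginal plugs next morning; gestation onset taken as 10 p.m. the previous night. On gestation day 8.5 each dam got one ip injection, 0.55–2.7 mmol/kg, in 25% aqueous Cremophor EL (vehicle controls dosed alike), 10 μL/g body weight. Litters and implants tallied; resorptions and live fetuses reported as counts with percentages.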

Mus musculus [8] = assay: Teratogenic effect in SWV mouse assessed as resorptions at 522 mg/kg, ip administered on morning of day 8 of gestation; assay type: toxicity, organism-based; design: dose 522 mg/kg, route intraperitoneal; details: in vivo; how it was run: as §2
Mus musculus [9] = assay: Teratogenic effect in SWV mouse assessed as resorptions at 316 mg/kg, ip administered on morning of day 8 of gestation; assay type: toxicity, organism-based; design: dose 316 mg/kg, route intraperitoneal; details: in vivo; how it was run: as §2
Mus musculus [10] = assay: Teratogenic effect in SWV mouse assessed as resorptions at 159 mg/kg, ip administered on morning of day 8 of gestation; assay type: toxicity, organism-based; design: dose 159 mg/kg, route intraperitoneal; details: in vivo; how it was run: as §2
Mus musculus [11] = assay: Teratogenic effect in SWV mouse assessed as fetuses with neural tube deffects at 522 mg/kg, ip administered on morning of day 8 of gestation; assay type: toxicity, organism-based; design: dose 522 mg/kg, route intraperitoneal; details: in vivo
How it was run: (§3)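 Two-month-old nulligravid SWV females were mated overnight and checked for vaginal plugs the next morning; gestation onset was set at 10 p.m. the previous night. On gestation day 8.5, each dam received a single ip injection (0.55-2.7 mmol/kg range) or vehicle (25% aqueous Cremophor EL) at 10 μL/g body weight. Litters were scored for implants, resorptions, live and dead fetuses, and fetuses with neural tube defects.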

Mus musculus [12] = assay: Teratogenic effect in SWV mouse assessed as live fetuses at 783 mg/kg, ip administered on morning of day 8 of gestation; assay type: toxicity, organism-based; design: dose 783 mg/kg, route intraperitoneal; details: in vivo; how it was run: as §2
Mus musculus [13] = assay: Teratogenic effect in SWV mouse assessed as live fetuses at 522 mg/kg, ip administered on morning of day 8 of gestation; assay type: toxicity, organism-based; design: dose 522 mg/kg, route intraperitoneal; details: in vivo; how it was run: as §2
Mus musculus [14] = assay: Teratogenic effect in SWV mouse assessed as live fetuses at 316 mg/kg, ip administered on morning of day 8 of gestation; assay type: toxicity, organism-based; design: dose 316 mg/kg, route intraperitoneal; details: in vivo; how it was run: as §2
Mus musculus [15] = assay: Teratogenic effect in SWV mouse assessed as live fetuses at 159 mg/kg, ip administered on morning of day 8 of gestation; assay type: toxicity, organism-based; design: dose 159 mg/kg, route intraperitoneal; details: in vivo; how it was run: as §3
Mus musculus [16] = assay: Anticonvulsant activity in CF1 albino mouse assessed as inhibition of maximal electroshock-induced seizures at 30 mg/kg, ip after 0.5 hrs; assay type: functional, organism-based; design: dose 30 mg/kg
How it was run: (§4)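 Test compounds suspended in 0.5% methylcellulose and given ip to adult male CF no. 1 albino mice (18-25 g) at 0.01 mL/g body weight before maximal electroshock challenge.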

Mus musculus [17] = assay: Anticonvulsant activity in CF1 albino mouse assessed as inhibition of maximal electroshock-induced seizures at 100 mg/kg, ip after 0.5 hrs; assay type: functional, organism-based; design: dose 100 mg/kg; how it was run: as §4
Mus musculus [18] = assay: Anticonvulsant activity in CF1 albino mouse assessed as inhibition of maximal electroshock-induced seizures at 300 mg/kg, ip after 0.5 hrs; assay type: functional, organism-based; design: dose 300 mg/kg; how it was run: as §4
Mus musculus [19] = assay: Anticonvulsant activity in CF1 albino mouse assessed as inhibition of maximal electroshock-induced seizures at 30 mg/kg, ip after 4 hrs; assay type: functional, organism-based; design: dose 30 mg/kg; how it was run: as §4
Mus musculus [20] = assay: Anticonvulsant activity in CF1 albino mouse assessed as inhibition of maximal electroshock-induced seizures at 100 mg/kg, ip after 4 hrs; assay type: functional, organism-based; design: dose 100 mg/kg; how it was run: as §4
Mus musculus [21] = assay: Anticonvulsant activity in CF1 albino mouse assessed as inhibition of maximal electroshock-induced seizures at 300 mg/kg, ip after 4 hrs; assay type: functional, organism-based; design: dose 300 mg/kg; how it was run: as §4
Mus musculus [22] = assay: Anticonvulsant activity in CF1 albino mouse assessed as inhibition of subcutaneous pentylenetetrazole-induced seizures at 300 mg/kg, ip after 4 hrs; assay type: functional, organism-based; design: dose 300 mg/kg; how it was run: as §1
Mus musculus [23] = assay: Neurotoxicity in CF1 albino mouse assessed as motor impairment at 30 mg/kg, ip after 0.5 hrs; assay type: toxicity, organism-based; design: dose 30 mg/kg, route intraperitoneal; details: in vivo
Mus musculus [24] = assay: Neurotoxicity in CF1 albino mouse assessed as motor impairment at 100 mg/kg, ip after 0.5 hrs; assay type: toxicity, organism-based; design: dose 100 mg/kg, route intraperitoneal; details: in vivo
Mus musculus [25] = assay: Neurotoxicity in CF1 albino mouse assessed as motor impairment at 300 mg/kg, ip after 0.5 hrs; assay type: toxicity, organism-based; design: dose 300 mg/kg, route intraperitoneal; details: in vivo
Mus musculus [26] = assay: Neurotoxicity in CF1 albino mouse assessed as motor impairment at 30 mg/kg, ip after 4 hrs; assay type: toxicity, organism-based; design: dose 30 mg/kg, route intraperitoneal; details: in vivo
Mus musculus [27] = assay: Neurotoxicity in CF1 albino mouse assessed as motor impairment at 100 mg/kg, ip after 4 hrs; assay type: toxicity, organism-based; design: dose 100 mg/kg, route intraperitoneal; details: in vivo
Mus musculus [28] = assay: Neurotoxicity in CF1 albino mouse assessed as motor impairment at 300 mg/kg, ip after 4 hrs; assay type: toxicity, organism-based; design: dose 300 mg/kg, route intraperitoneal; details: in vivo
Rattus norvegicus [29] = assay: Anticonvulsant activity in Sprague-Dawley rat assessed as inhibition of maximal electroshock-induced seizures at 30 mg/kg, po after 1 hr
Rattus norvegicus [30] = assay: Anticonvulsant activity in Sprague-Dawley rat assessed as inhibition of maximal electroshock-induced seizures at 30 mg/kg, po after 4 hrs
Rattus norvegicus [31] = assay: Anticonvulsant activity in Sprague-Dawley rat assessed as inhibition of maximal electroshock-induced seizures at 30 mg/kg, po after 30 mins
Rattus norvegicus [32] = assay: Anticonvulsant activity in Sprague-Dawley rat assessed as inhibition of maximal electroshock-induced seizures at 30 mg/kg, po after 15 mins
Mus musculus [33] = assay: Teratogenic effect in SWV mouse assessed as dead fetuses at 91 mg/kg, ip administered on morning of day 8 of gestation; assay type: toxicity, organism-based; design: dose 91 mg/kg, route intraperitoneal; details: in vivo
Mus musculus [34] = assay: Teratogenic effect in SWV mouse assessed as fetuses with neural tube deffects at 301 mg/kg, ip administered on morning of day 8 of gestation; assay type: toxicity, organism-based; design: dose 301 mg/kg, route intraperitoneal; details: in vivo
Mus musculus [35] = assay: Teratogenic effect in SWV mouse assessed as resorptions at 452 mg/kg, ip administered on morning of day 8 of gestation; assay type: toxicity, organism-based; design: dose 452 mg/kg, route intraperitoneal; details: in vivo
Mus musculus [36] = assay: Teratogenic effect in SWV mouse assessed as resorptions at 301 mg/kg, ip administered on morning of day 8 of gestation; assay type: toxicity, organism-based; design: dose 301 mg/kg, route intraperitoneal; details: in vivo
Mus musculus [37] = assay: Teratogenic effect in SWV mouse assessed as resorptions at 181 mg/kg, ip administered on morning of day 8 of gestation; assay type: toxicity, organism-based; design: dose 181 mg/kg, route intraperitoneal; details: in vivo
Mus musculus [38] = assay: Teratogenic effect in SWV mouse assessed as resorptions at 91 mg/kg, ip administered on morning of day 8 of gestation; assay type: toxicity, organism-based; design: dose 91 mg/kg, route intraperitoneal; details: in vivo
Mus musculus [39] = assay: Teratogenic effect in SWV mouse assessed as live fetuses at 452 mg/kg, ip administered on morning of day 8 of gestation; assay type: toxicity, organism-based; design: dose 452 mg/kg, route intraperitoneal; details: in vivo
Mus musculus [40] = assay: Teratogenic effect in SWV mouse assessed as live fetuses at 301 mg/kg, ip administered on morning of day 8 of gestation; assay type: toxicity, organism-based; design: dose 301 mg/kg, route intraperitoneal; details: in vivo; how it was run: as §3
Mus musculus [41] = assay: Teratogenic effect in SWV mouse assessed as live fetuses at 91 mg/kg, ip administered on morning of day 8 of gestation; assay type: toxicity, organism-based; design: dose 91 mg/kg, route intraperitoneal; details: in vivo
Mus musculus [42] = assay: Teratogenic effect in SWV mouse assessed as dead fetuses at 452 mg/kg, ip administered on morning of day 8 of gestation; assay type: toxicity, organism-based; design: dose 452 mg/kg, route intraperitoneal; details: in vivo
Mus musculus [43] = assay: Teratogenic effect in SWV mouse assessed as dead fetuses at 301 mg/kg, ip administered on morning of day 8 of gestation; assay type: toxicity, organism-based; design: dose 301 mg/kg, route intraperitoneal; details: in vivo

| SMILES | Activity (Mus musculus [1]) | Activity (Mus musculus [2]) | Activity (Mus musculus [3]) | Activity (Mus musculus [4]) | Activity (Mus musculus [5]) | Activity (Mus musculus [16]) | Activity (Mus musculus [17]) | Activity (Mus musculus [18]) | Activity (Mus musculus [19]) | Activity (Mus musculus [20]) | Activity (Mus musculus [21]) | Activity (Mus musculus [22]) | Activity (Mus musculus [23]) | Activity (Mus musculus [24]) | Activity (Mus musculus [25]) | Activity (Mus musculus [26]) | Activity (Mus musculus [27]) | Activity (Mus musculus [28]) | further results |
| --- | --- | --- | --- | --- | --- | --- | --- | --- | --- | --- | --- | --- | --- | --- | --- | --- | --- | --- | --- |
| NS(=O)(=O)c1ccc(NC(=O)Cc2ccccc2)cc1 | inactive | inactive | inactive | inactive | inactive | inactive | Active | Active | inactive | Active | Active | inactive | Non-toxic | Non-toxic | Non-toxic | Non-toxic | Non-toxic | Non-toxic | Activity (Mus musculus [6]): 1.8%; Activity (Mus musculus [7]): 83.3%; Activity (Mus musculus [8]): 34.5%; Activity (Mus musculus [9]): 3.6%; Activity (Mus musculus [10]): 6.2%; Activity (Mus musculus [11]): 3%; Activity (Mus musculus [12]): 16.7%; Activity (Mus musculus [13]): 63.7%; Activity (Mus musculus [14]): 96.4%; Activity (Mus musculus [15]): 93.8%; Activity (Rattus norvegicus [29]): Active; Activity (Rattus norvegicus [30]): Active; Activity (Rattus norvegicus [31]): inactive; Activity (Rattus norvegicus [32]): inactive |
| CCCC(CCC)C(=O)O [VALPROIC ACID] | inactive | inactive | Active | inactive | inactive | inactive | inactive | Active | inactive | inactive | inactive | inactive | Non-toxic | Non-toxic | Toxic | Non-toxic | Non-toxic | Non-toxic | Activity (Mus musculus [33]): 0.7%; Activity (Mus musculus [34]): 1.5%; Activity (Mus musculus [35]): 11.3%; Activity (Mus musculus [36]): 11%; Activity (Mus musculus [37]): 7.7%; Activity (Mus musculus [38]): 5.7%; Activity (Mus musculus [39]): 88.1%; Activity (Mus musculus [40]): 86.4%; Activity (Mus musculus [41]): 93.6%; Activity (Mus musculus [42]): 0.6%; Activity (Mus musculus [43]): 2.6% |

Source: ChEMBL document CHEMBL1155468, “Syntheses and evaluation of anticonvulsant profile and teratogenicity of novel amide derivatives of branched aliphatic carboxylic acids with 4-aminobenzensulfonamide” (J Med Chem, 2010)
